# The source made the active and inactive calls. No cut-off for these calls is given here.
# Assays:
# [1] = test system: Human alphaherpesvirus 1; assay: Antiviral activity against ACV-resistant Herpes simplex virus 1 AR-29 infected in African green monkey Vero cells assessed as inhibition of viral infection at 6.25 ug/ml measured after 72 hrs by crystal violet staining based plaque reduction assay relative to control; type: functional; settings: Human alphaherpesvirus 1, AR-29, Vero
# In short: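 Plaque reduction in Vero cells. Mangiferin at 3.12, 6.25, 12.5 or 25 μg/mL is added at infection (0 h) with HSV-1 (10^5 PFU/mL). Agarose overlay with 25 mM MgCl2, 72 h at 37 °C/5% CO2, 20% formaldehyde fix, 0.5% crystal violet stain. %VI is taken against virus control. IC50 comes from linear regression of inhibition curves. Triplicate independent experiments.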
# [2] = test system: Human alphaherpesvirus 1; assay: Virucidal activity against ACV-sensitive Herpes simplex virus 1 KOS infected in African green monkey Vero cells assessed as inhibition of viral inhibition at 25 ug/mL measured after 1 hr by plaque reduction assay relative to control; type: functional; settings: Human alphaherpesvirus 1, strain KOS
# In short: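 HSV-1 KOS suspension incubated with mangiferin (3.12–25 μg/mL) 1 h at 37 °C, then put on Vero cells for plaque reduction: agarose overlay with MgCl2, 72 h, crystal violet staining. %VI against virus control; triplicate independent experiments.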
# [3] = test system: Human alphaherpesvirus 1; assay: Antiviral activity against ACV-sensitive Herpes simplex virus 1 KOS infected in African green monkey Vero cells assessed as inhibition of viral adsorption at 25 ug/mL preincubated for 30 mins and measured after 1 hr by plaque reduction assay; type: functional, organism-based; settings: strain KOS
# In short: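 Vero cells pre-chilled 30 min at 4 °C, then given mangiferin (3.12–25 μg/mL) together with HSV-1 KOS (10^5 PFU/mL); 1 h adsorption at 4 °C, then plaque reduction: agarose/DMEM overlay with 25 mM MgCl2, 72 h at 37 °C, formaldehyde fixation, crystal violet stain. %VI = 1 − PFU treated/PFU virus control; triplicate independent experiments.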
# [4] = Toxicity in Balb/c mouse infected with ACV-sensitive Herpes simplex virus 1 KOS assessed as effect on body weight at 0.7% w/w applied topically 5 times a day at 3 hrs interval for 10 days measured on day 10 post infection; settings: in vivo, topical_or_ocular
# [5] = Toxicity in Balb/c mouse infected with ACV-resistant Herpes simplex virus 1 AR-29 assessed as death at 0.7% w/w applied topically 5 times a day at 3 hrs interval for 10 days measured on day 10 post infection; settings: in vivo, topical_or_ocular
smiles,measurement,setting,value
O=c1c2cc(O)c(O)cc2oc2cc(O)c([C@@H]3O[C@H](CO)[C@@H](O)[C@H](O)[C@H]3O)c(O)c12 [MANGIFERIN],inhibition at 6.25 µg/mL,[1],94.4%
same,inhibition at 25 µg/mL,[2],74.8%
same,inhibition,[3],Active
same,Activity,[4],Non-Toxic
same,Activity,[5],Non-Toxic

# From ChEMBL document CHEMBL4610063, “Mangiferin: A promising natural xanthone from Mangifera indica for the control of acyclovir - resistant herpes simplex virus 1 infection” (Bioorg Med Chem, 2020)
